Experimental data as given in ChEMBL document CHEMBL1156652, “Antiurolithic effect of lupeol and lupeol linoleate in experimental hyperoxaluria” (J Nat Prod, 2008).
Active and inactive are the calls of the source.

Legend:
[1] = test system: Rattus norvegicus; experiment: Effect on vitamin C level in kidney of Wistar rat assessed per mg of protein at 50 mg/kg/day, po for 28 days; type: functional
Summary of the method: (§1)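 Normal male Wistar rats, no ethylene glycol, dosed orally at 50 mg/kg body wt/day for 28 days. Kidney homogenate, 10% in 0.01 M Tris-HCl pH 7.4. SOD unit defined as 50% inhibition of pyrogallol autoxidation; CAT as µmol H2O2 utilized/min. GSH, vitamins C and E as µg/mg protein. Protein by Lowry. Mean ± SEM, 6 rats/group.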

[2] = test system: Rattus norvegicus; experiment: Effect on glutathione peroxidase activity in kidney of Wistar rat assessed per mg of protein at 50 mg/kg/day, po for 28 days; type: functional; summary of the method: as §1
[3] = test system: Rattus norvegicus; experiment: Renoprotective effect in ethylene glycol-hyperoxaluria Wistar rat model assessed as increase in renal gamma glutamyl transferase activity mg of protein at 50 mg/kg/day, po for 28 days; type: functional
Summary of the method: (§2)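 Ethylene glycol given at 0.75% in drinking water for 28 days to male Wistar rats, with concurrent oral dosing at 50 mg/kg body wt/day. Kidney homogenate in 0.01 M Tris-HCl pH 7.4. ALP read as phenol liberated from disodium phenyl phosphate, Folin colour at alkaline pH; γ-GT as p-nitroaniline liberated/min/mg protein. Mean ± SEM, 6 rats/group.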

[4] = test system: Rattus norvegicus; experiment: Reduction in ascorbate-induced lipid peroxidation levels in kidney of ethylene glycol-induced hyperoxaluria Wistar rat model assessed as malondialdehyde release per mg of protein at 50 mg/kg/day, po for 28 days; type: functional
Summary of the method: (§3)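 Male Wistar rats given 0.75% ethylene glycol in drinking water for 28 days, with drug orally at 50 mg/kg body wt/day throughout. Kidney homogenized 10% in ice-cold 0.01 M Tris-HCl, pH 7.4. Lipid peroxidation read as malondialdehyde released, with 10 mM ferrous sulfate or 0.2 mM ascorbate as inducer. Mean ± SEM, 6 rats/group.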

[5] = test system: Rattus norvegicus; experiment: Effect on renal gamma glutamyl transferase activity in Wistar rat assessed mg of protein at 50 mg/kg/day, po for 28 days; type: functional
Summary of the method: (§4)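 Normal male Wistar rats, no ethylene glycol, dosed orally at 50 mg/kg body wt/day for 28 days. Kidney homogenate in 0.01 M Tris-HCl pH 7.4. ALP read as phenol liberated from disodium phenyl phosphate, Folin colour at alkaline pH; γ-GT as p-nitroaniline liberated/min/mg protein. Mean ± SEM, 6 rats/group.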

[6] = test system: Rattus norvegicus; experiment: Reduction of xanthine oxidase activity in liver of ethylene glycol-induced hyperoxaluria Wistar rat model assessed per mg of protein at 50 mg/kg/day, po for 28 days; type: functional
Summary of the method: (§5)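 Hyperoxaluria produced with 0.75% ethylene glycol in drinking water for 28 days, with concurrent oral dosing at 50 mg/kg body wt/day. Liver and kidney homogenized 10% in ice-cold 0.01 M Tris-HCl pH 7.4. LDH assayed with glyoxylate as substrate; GAO and XO by published methods. Mean ± SEM, 6 rats/group.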

[7] = test system: Rattus norvegicus; experiment: Reduction of lactate dehydrogenase activity in kidney of ethylene glycol-induced hyperoxaluria Wistar rat model assessed per mg of protein at 50 mg/kg/day, po for 28 days; type: functional; summary of the method: as §5
[8] = test system: Rattus norvegicus; experiment: Effect on xanthine oxidase activity in liver of Wistar rat assessed per mg of protein at 50 mg/kg/day, po for 28 days; type: functional
Summary of the method: (§6)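 Normal male Wistar rats, no ethylene glycol, given oral dosing at 50 mg/kg body wt/day for 28 days. Liver and kidney homogenized 10% in ice-cold 0.01 M Tris-HCl pH 7.4. LDH assayed with glyoxylate as substrate; GAO and XO by published methods. Mean ± SEM, 6 rats/group.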

[9] = test system: Rattus norvegicus; experiment: Renoprotective effect in ethylene glycol-hyperoxaluria Wistar rat model assessed as increase in renal alkaline phosphatase activity per mg of protein at 50 mg/kg/day, po for 28 days; type: functional; summary of the method: as §2
[10] = test system: Rattus norvegicus; experiment: Effect on lactate dehydrogenase activity in kidney of Wistar rat assessed per mg of protein at 50 mg/kg/day, po for 28 days; type: functional; summary of the method: as §6
[11] = test system: Rattus norvegicus; experiment: Increase in glutathione level in kidney of ethylene glycol-induced hyperoxaluria Wistar rat model assessed per mg of protein at 50 mg/kg/day, po for 28 days; type: functional
Summary of the method: (§7)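 Ethylene glycol-hyperoxaluric male Wistar rats (0.75% in drinking water, 28 days), co-dosed orally at 50 mg/kg body wt/day. Kidney homogenate, 10% in 0.01 M Tris-HCl pH 7.4. SOD unit defined as 50% inhibition of pyrogallol autoxidation; CAT as µmol H2O2 utilized/min. GSH, vitamins C and E as µg/mg protein. Mean ± SEM, 6 rats/group.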

[12] = test system: Rattus norvegicus; experiment: Reduction of lactate dehydrogenase activity in liver of ethylene glycol-induced hyperoxaluria Wistar rat model assessed per mg of protein at 50 mg/kg/day, po for 28 days; type: functional; summary of the method: as §5
[13] = test system: Rattus norvegicus; experiment: Increase in vitamin E level in kidney of ethylene glycol-induced hyperoxaluria Wistar rat model assessed per mg of protein at 50 mg/kg/day, po for 28 days; type: functional; summary of the method: as §7
[14] = test system: Rattus norvegicus; experiment: Effect on superoxide dismutase activity in kidney of Wistar rat assessed per mg of protein at 50 mg/kg/day, po for 28 days; type: functional; summary of the method: as §1
[15] = test system: Rattus norvegicus; experiment: Increase in glutathione peroxidase activity in kidney of ethylene glycol-induced hyperoxaluria Wistar rat model assessed per mg of protein at 50 mg/kg/day, po for 28 days; type: functional; summary of the method: as §7
[16] = test system: Rattus norvegicus; experiment: Effect on catalase activity in kidney of Wistar rat assessed per mg of protein at 50 mg/kg/day, po for 28 days; type: functional; summary of the method: as §1
[17] = test system: Rattus norvegicus; experiment: Effect on ferrous sulfate-induced lipid peroxidation levels in kidney of Wistar rat assessed as malondialdehyde release per mg of protein at 50 mg/kg/day, po for 28 days; type: functional
Summary of the method: (§8)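 Normal male Wistar rats (120 ± 20 g), no ethylene glycol, given drug orally at 50 mg/kg body wt/day for 28 days. Kidney homogenized 10% in ice-cold 0.01 M Tris-HCl, pH 7.4. Lipid peroxidation read as malondialdehyde released, with 10 mM ferrous sulfate or 0.2 mM ascorbate as inducer. Mean ± SEM, 6 rats/group.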

[18] = test system: Rattus norvegicus; experiment: Effect on ascorbate-induced lipid peroxidation levels in kidney of Wistar rat assessed as malondialdehyde release per mg of protein at 50 mg/kg/day, po for 28 days; type: functional; summary of the method: as §8
[19] = test system: Rattus norvegicus; experiment: Effect on glutathione level in kidney of Wistar rat assessed per mg of protein at 50 mg/kg/day, po for 28 days; type: functional; summary of the method: as §1
[20] = test system: Rattus norvegicus; experiment: Reduction of glycolic acid oxidase activity in liver of ethylene glycol-induced hyperoxaluria Wistar rat model assessed per mg of protein at 50 mg/kg/day, po for 28 days; type: functional; summary of the method: as §5
[21] = test system: Rattus norvegicus; experiment: Effect on renal alkaline phosphatase activity in Wistar rat assessed per mg of protein at 50 mg/kg/day, po for 28 days; type: functional; summary of the method: as §4
[22] = test system: Rattus norvegicus; experiment: Nephrotoxicity in Wistar rat at 50 mg/kg/day, po for 28 days; type: toxicity, organism-based; design: route oral; details: in vivo, 672 h
Summary of the method: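 Male Wistar rats (120 ± 20 g), six per group, dosed orally once daily for 28 days, alone or alongside 0.75% ethylene glycol in drinking water to induce hyperoxaluria. After decapitation, kidneys were homogenized (10%) in ice-cold 0.01 M Tris-HCl pH 7.4 for ALP and γ-GT assays, or formalin-fixed, H&E-stained and examined by light microscopy. Data reported as mean ± SEM.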

[23] = test system: Rattus norvegicus; experiment: Effect on lactate dehydrogenase activity in liver of Wistar rat assessed per mg of protein at 50 mg/kg/day, po for 28 days; type: functional; summary of the method: as §6
[24] = test system: Rattus norvegicus; experiment: Increase in superoxide dismutase activity in kidney of ethylene glycol-induced hyperoxaluria Wistar rat model assessed per mg of protein at 50 mg/kg/day, po for 28 days; type: functional; summary of the method: as §7
[25] = test system: Rattus norvegicus; experiment: Effect on xanthine oxidase activity in kidney of Wistar rat assessed per mg of protein at 50 mg/kg/day, po for 28 days; type: functional; summary of the method: as §6
[26] = test system: Rattus norvegicus; experiment: Reduction in ferrous sulfate-induced lipid peroxidation levels in kidney of ethylene glycol-induced hyperoxaluria Wistar rat model assessed as malondialdehyde release per mg of protein at 50 mg/kg/day, po for 28 days; type: functional; summary of the method: as §3
[27] = test system: Rattus norvegicus; experiment: Increase in vitamin C level in kidney of ethylene glycol-induced hyperoxaluria Wistar rat model assessed per mg of protein at 50 mg/kg/day, po for 28 days; type: functional; summary of the method: as §7
[28] = test system: Rattus norvegicus; experiment: Reduction of xanthine oxidase activity in kidney of ethylene glycol-induced hyperoxaluria Wistar rat model assessed per mg of protein at 50 mg/kg/day, po for 28 days; type: functional; summary of the method: as §5
[29] = test system: Rattus norvegicus; experiment: Effect on vitamin E level in kidney of Wistar rat assessed per mg of protein at 50 mg/kg/day, po for 28 days; type: functional; summary of the method: as §1
[30] = test system: Rattus norvegicus; experiment: Protective effect in kidney of ethylene glycol-induced hyperoxaluria Wistar rat model assessed as normal glomerulus/tubule at 50 mg/kg/day, po for 28 days; type: functional, organism-based
Summary of the method: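 Hyperoxaluria induced with 0.75% ethylene glycol in drinking water for 28 days, with concurrent oral dosing at 50 mg/kg body wt/day. Kidney portions fixed in 10% formalin, stained with hematoxylin and eosin, and examined by light microscopy for glomeruli, tubules, crystal deposits and infiltration.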

[31] = test system: Rattus norvegicus; experiment: Effect on glycolic acid oxidase activity in liver of Wistar rat assessed per mg of protein at 50 mg/kg/day, po for 28 days; type: functional; summary of the method: as §6
[32] = test system: Rattus norvegicus; experiment: Increase in catalase activity in kidney of ethylene glycol-induced hyperoxaluria Wistar rat model assessed per mg of protein at 50 mg/kg/day, po for 28 days; type: functional; summary of the method: as §7

Row | Structure (SMILES) | Activity [1] [µg] | Activity [2] [µg/min] | Activity [3] [nmol/min] | Activity [4] [nmol] | Activity [5] [nmol/min] | Activity [6] | Activity [7] | Activity [8] | Activity [9] [µmol/min] | Activity [10] | Activity [11] [µg] | Activity [12] | Activity [13] [µg] | Activity [14] | Activity [15] [µg/min] | Activity [16] [µmol/min] | Activity [17] [nmol] | Activity [18] [nmol] | Activity [19] [µg] | Activity [20] [nmol] | further results
1 | C=C(C)[C@@H]1CC[C@]2(C)CC[C@]3(C)[C@H](CC[C@@H]4[C@@]5(C)CC[C@H](O)C(C)(C)[C@@H]5CC[C@]43C)[C@@H]12 [LUPEOL] | 1.86 | 8.31 | 8.28 | 5.11 | 8.73 | 1.54 | 2.41 | 1.31 | 1.53 | 2.05 | 4.27 | 2.42 | 0.91 | 5.04 | 7.11 | 164.2 | 12.14 | 4.5 | 4.75 | 3.61 | Activity [21]: 1.72 µmol/min; Activity [22]: Non-toxic; Activity [23]: 2.35; Activity [24]: 4.67; Activity [25]: 0.93; Activity [26]: 15.11 nmol; Activity [27]: 1.6 µg; Activity [28]: 1.09; Activity [29]: 1.04 µg; Activity [30]: Active; Activity [31]: 2.77 nmol; Activity [32]: 141.6 µmol/min
2 | C=C(C)[C@@H]1CC[C@]2(C)CC[C@]3(C)C(CC[C@@H]4[C@@]5(C)CC[C@H](OC(=O)CCCCCCC/C=C/C/C=C/CCCCC)C(C)(C)[C@@H]5CC[C@]43C)[C@@H]12 (some centres undefined) [LUPEOL LINOLEATE] | 1.89 | 8.32 | 8.62 | 4.95 | 8.79 | 1.39 | 2.26 | 1.28 | 1.65 | 2.01 | 4.59 | 2.39 | 0.97 | 5 | 8.01 | 164.9 | 12.2 | 4.45 | 4.76 | 3.12 | Activity [21]: 1.68 µmol/min; Activity [22]: Non-toxic; Activity [23]: 2.33; Activity [24]: 4.82; Activity [25]: 0.9; Activity [26]: 13.38 nmol; Activity [27]: 1.74 µg; Activity [28]: 0.97; Activity [29]: 1.06 µg; Activity [30]: Active; Activity [31]: 2.75 nmol; Activity [32]: 155.3 µmol/min
